# Source: ChEMBL document CHEMBL1126880, “3-Acyl-4-hydroxyquinolin-2(1H)-ones. Systemically active anticonvulsants acting by antagonism at the glycine site of the N-methyl-D-aspartate receptor complex” (J Med Chem, 1993)
# Target: Glutamate NMDA receptor
# Experiment: Binding affinity towards NMDA receptor to displace [3H]-L-689,560 from rat cortical membranes
row,IC50 [µM],SMILES
1,6.4,COC(=O)c1c(O)c2ccc(Cl)cc2[nH]c1=O
2,9.3,O=C(c1c(O)nc2cc(Cl)ccc2c1O)N(O)CCc1ccccc1
3,27.5,O=C(OCCc1ccccn1)c1c(O)nc2cc(Cl)ccc2c1O
4,26,CCOC(=O)c1c(O)nc2cc(C#N)ccc2c1O
5,> 100,CCOC(=O)c1c(O)nc2ccc(Cl)cc2c1O
6,6.85,O=C(c1cccnc1)c1c(O)nc2cc(Cl)ccc2c1O
7,2.39,O=C(c1ccco1)c1c(O)nc2cc(Cl)ccc2c1O
8,> 1000,CCOC(=O)c1c(O)nc2cccc(C)c2c1O
9,> 100,O=C(CCc1ccccc1)c1c(O)nc2cc(Cl)ccc2c1O
10,> 100,COC(=O)C1C(=O)Nc2cc(Cl)ccc21 (stereo not drawn)
11,2.64,O=C(OCCCc1cccc(O)c1)c1c(O)nc2cc(Cl)ccc2c1O
12,1.82,O=C(OCCc1cccc(O)c1)c1c(O)nc2cc(Cl)ccc2c1O
13,> 100,NC(=O)c1c(O)nc2cc(Cl)ccc2c1O
14,3.09,CONC(=O)c1c(O)nc2cc(Cl)ccc2c1O
15,> 10,O=C(SCCc1ccccc1)c1c(O)nc2cc(Cl)ccc2c1O
16,> 100,O=C(c1c(O)nc2cc(Cl)ccc2c1O)C1CCCCC1
17,3.16,O=C1Nc2cc(Cl)ccc2C(=O)C1C(=O)c1ccccc1 (stereo not drawn)
18,> 100,O=C(NCCc1ccc(O)cc1)c1c(O)nc2cc(Cl)ccc2c1O
19,> 100,CN(Cc1ccccc1)C(=O)c1c(O)nc2cc(Cl)ccc2c1O
20,> 100,CCOC(=O)C1Oc2ccc(Cl)cc2NC1=O (stereo not drawn)
21,6.32,O=C(NO)c1c(O)nc2cc(Cl)ccc2c1O

# Further lines, the compound ahead of its results:
row,SMILES,IC50 [µM]
1,O=C(OCc1cccc(O)c1)c1c(O)nc2cc(Cl)ccc2c1O,6.13
2,O=C(OCCc1c[nH]c2ccccc12)c1c(O)nc2cc(Cl)ccc2c1O,0.43
3,O=C1CC(=O)c2ccc(Cl)cc2N1,> 100
4,CCOC(=O)c1c(O)nc2ccccc2c1O,> 100
5,COc1cccc(C#CCOC(=O)c2c(O)nc3cc(Cl)ccc3c2O)c1,0.27
6,CCOC(=O)c1c(O)nc2cc(C(F)(F)F)ccc2c1O,12.3
7,O=C(OCC#Cc1cccc(O)c1)c1c(O)c2ccc(Cl)cc2[nH]c1=O,0.17
8,CCOC(=O)c1c(O)c2ccc([N+](=O)[O-])cc2[nH]c1=O,25.4
9,O=C(OCCc1ccc(O)cc1)c1c(O)nc2cc(Cl)ccc2c1O,2.93
10,CCOC(=O)c1c(O)nc2c(C)cccc2c1O,> 100
11,COC(=O)C1C(=O)Nc2cc(Cl)ccc2S1(=O)=O (stereo not drawn),13.6
12,O=C(OCCCCc1cccc(O)c1)c1c(O)nc2cc(Cl)ccc2c1O,2.62
13,CCOC(=O)C1C(=O)Nc2cc(Cl)ccc2C1=O (stereo not drawn),16.7
14,C#CCOC(=O)c1c(O)nc2cc(Cl)ccc2c1O,9
15,O=C(OCCc1ccccc1O)c1c(O)nc2cc(Cl)ccc2c1O,7.12
16,CCCOC(=O)c1c(O)nc2cc(Cl)ccc2c1O,> 100
17,O=C1CS(=O)(=O)c2ccc(Cl)cc2N1,> 100
18,O=C(c1ccsc1)c1c(O)nc2cc(Cl)ccc2c1O,1.97
19,O=C(Cc1cccs1)c1c(O)nc2cc(Cl)ccc2c1O,1.07
20,O=C(Cc1ccccc1)c1c(O)c2ccc(Cl)cc2[nH]c1=O,0.93
21,CCOC(=O)c1c(O)nc2cc([N+](=O)[O-])c([N+](=O)[O-])cc2c1O,10.5
22,O=C(OCCc1cccs1)c1c(O)nc2cc(Cl)ccc2c1O,3
23,CC(=O)c1c(O)nc2cc(Cl)ccc2c1O,> 100
24,CON(C)C(=O)c1c(O)nc2cc(Cl)ccc2c1O,47.1
25,C=CCOC(=O)c1c(O)c2ccc(Cl)cc2[nH]c1=O,6.42
26,O=C(NOCc1ccccc1)c1c(O)nc2cc(Cl)ccc2c1O,> 100

# System: Mus musculus
# Experiment: Effective dose of compound required to protect audiogenic seizure in DBA/2 mice administered ip
# Type: functional
# Method in brief: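 DBA/2 mice received compound intraperitoneally 30 min before audiogenic seizure induction. Protection was reported as an ED50 or as number protected/number tested at a single dose.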
row,SMILES,ED50 [mg/kg]
1,O=C(c1c(O)nc2cc(Cl)ccc2c1O)C1CC1,4.1
2,O=C(Cc1ccccc1)c1c(O)c2ccc(Cl)cc2[nH]c1=O,31.6

# Species: Rattus norvegicus
# Experiment: Antagonistic activity against NMDA-induced response in rat cortical slice
# Type: functional
# Method in brief: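 Rat cortical slices were challenged with NMDA, with and without antagonist. Apparent Kb was calculated from the rightward shift of the NMDA concentration-response curve. Values are means of at least three experiments, with maximum variance (geometric mean) of 15%.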
row,SMILES,Kb [µM]
1,O=C(c1c(O)nc2cc(Cl)ccc2c1O)C1CC1,3.39
2,CCOC(=O)C1C(=O)Nc2cc(Cl)ccc2C1=O (stereo not drawn),65.4
3,COC(=O)C1C(=O)Nc2cc(Cl)ccc21 (stereo not drawn),441
4,O=C(Cc1ccccc1)c1c(O)c2ccc(Cl)cc2[nH]c1=O,3.92
